ChEMBL document CHEMBL3272222, “Heterocyclic and piperonylic acid esters of 1-methyl-4-piperidinol as analgesics” (J Med Chem, 1977)
Activity calls are given as the source filed them. No cut-off for these calls is given here.

Assays:
[1] = test system: Mus musculus; experiment: Analgesic activity in sc dosed mouse by hot-plate assay; type: functional
Procedure, shortened: (§1)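 Mice dosed subcutaneously with compounds as water-soluble salts. ED50 in mg/kg, with 95% confidence limits from probit analysis. Overt toxicity was also noted at the doses given.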

[2] = test system: Rhesus monkey; experiment: Toxicity in nonwithdrawn monkey assessed as mild abstinence signs at 6 mg/kg administered as single dose; type: organism-based, Macaca mulatta; parameters: dose 6 mg/kg; details: in vivo
[3] = test system: Rhesus monkey; experiment: Toxicity in nonwithdrawn monkey assessed as mild CNS depression at 6 mg/kg administered as single dose; type: organism-based, Macaca mulatta; parameters: dose 6 mg/kg; details: in vivo
[4] = test system: Rhesus monkey; experiment: Toxicity in monkey assessed as piloerection at 12 mg/kg administered as single dose; type: organism-based, Macaca mulatta; parameters: dose 12 mg/kg; details: in vivo
[5] = test system: Rhesus monkey; experiment: Toxicity in monkey assessed as tremors at 12 mg/kg administered as single dose; type: organism-based, Macaca mulatta; parameters: dose 12 mg/kg; details: in vivo
[6] = test system: Rhesus monkey; experiment: Toxicity in monkey assessed as retching at 12 mg/kg administered as single dose; type: organism-based, Macaca mulatta; parameters: dose 12 mg/kg; details: in vivo
[7] = test system: Rhesus monkey; experiment: Toxicity in monkey assessed as increased respiration at 12 mg/kg administered as single dose; type: organism-based, Macaca mulatta; parameters: dose 12 mg/kg; details: in vivo
[8] = test system: Mus musculus; experiment: Toxicity in mouse at 30 mg/kg, sc; type: organism-based; parameters: dose 30 mg/kg, route subcutaneous; details: in vivo
Procedure, shortened: (§2)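 Toxic signs were recorded in mice during analgesic testing after subcutaneous doses of the compounds, given as water-soluble salts.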

[9] = test system: Rhesus monkey; experiment: Toxicity in monkey assessed as morphine-like dependence liability; type: organism-based, Macaca mulatta; details: in vivo
Procedure, shortened: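 Physical dependence liability of the morphine type was assessed in Rhesus monkeys.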

[10] = test system: Rhesus monkey; experiment: Toxicity in monkey assessed as increase in severity of abstinence signs at 6 mg/kg administered as single dose; type: organism-based, Macaca mulatta; parameters: dose 6 mg/kg; details: in vivo
Procedure, shortened: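 Rhesus monkeys were used in single-dose suppression tests for physical dependence. The compound was given at 6.0 mg/kg and the severity of abstinence signs was scored.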

[11] = target: Opioid receptor (Rattus norvegicus) (UniProt P33533+P34975+P33535); details: Brain
Sequence of Opioid receptor (Rattus norvegicus) (P33533 whole entry, looked up): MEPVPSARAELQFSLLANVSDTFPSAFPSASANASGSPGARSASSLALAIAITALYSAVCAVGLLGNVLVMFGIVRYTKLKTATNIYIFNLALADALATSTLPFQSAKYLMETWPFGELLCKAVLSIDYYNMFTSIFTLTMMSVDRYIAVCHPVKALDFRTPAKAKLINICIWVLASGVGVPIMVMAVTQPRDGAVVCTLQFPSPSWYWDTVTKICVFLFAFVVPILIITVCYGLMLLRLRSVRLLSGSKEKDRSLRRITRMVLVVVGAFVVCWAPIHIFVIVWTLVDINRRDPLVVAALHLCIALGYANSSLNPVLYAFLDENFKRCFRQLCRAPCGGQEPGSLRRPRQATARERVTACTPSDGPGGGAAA
Sequence of Opioid receptor (Rattus norvegicus) (P33535 whole entry, looked up): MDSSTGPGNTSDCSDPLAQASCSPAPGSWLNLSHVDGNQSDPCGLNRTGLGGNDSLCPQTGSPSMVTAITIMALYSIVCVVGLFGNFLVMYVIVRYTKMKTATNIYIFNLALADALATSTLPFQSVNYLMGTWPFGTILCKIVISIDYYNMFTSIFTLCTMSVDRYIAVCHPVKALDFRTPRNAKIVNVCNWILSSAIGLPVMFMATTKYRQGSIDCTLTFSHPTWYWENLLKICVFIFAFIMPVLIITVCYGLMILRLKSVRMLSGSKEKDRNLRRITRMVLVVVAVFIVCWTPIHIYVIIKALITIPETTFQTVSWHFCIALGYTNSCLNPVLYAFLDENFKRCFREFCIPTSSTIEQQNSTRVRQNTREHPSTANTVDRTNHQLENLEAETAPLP
Sequence of Opioid receptor (Rattus norvegicus) (P34975 whole entry, looked up): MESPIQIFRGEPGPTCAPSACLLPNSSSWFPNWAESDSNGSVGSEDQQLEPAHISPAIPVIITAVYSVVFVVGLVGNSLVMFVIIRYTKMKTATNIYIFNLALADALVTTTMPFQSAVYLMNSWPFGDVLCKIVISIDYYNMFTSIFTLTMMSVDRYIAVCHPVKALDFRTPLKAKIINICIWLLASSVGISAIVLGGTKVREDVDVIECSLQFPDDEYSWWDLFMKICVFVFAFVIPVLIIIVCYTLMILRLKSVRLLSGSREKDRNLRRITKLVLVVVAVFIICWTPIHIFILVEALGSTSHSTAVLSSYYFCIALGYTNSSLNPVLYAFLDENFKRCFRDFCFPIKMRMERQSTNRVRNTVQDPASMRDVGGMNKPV

[12] = test system: Mus musculus; experiment: Toxicity in mouse at 60 mg/kg, sc; type: organism-based; parameters: dose 60 mg/kg, route subcutaneous; details: in vivo; procedure, shortened: as §2
[13] = test system: Mus musculus; experiment: Analgesic activity in sc dosed mouse by Nilsen method; type: functional; procedure, shortened: as §1
[14] = test system: Mus musculus; experiment: Toxicity in mouse at 40 mg/kg, sc; type: organism-based; parameters: dose 40 mg/kg, route subcutaneous; details: in vivo; procedure, shortened: as §2
[15] = test system: Mus musculus; experiment: Toxicity in mouse at 50 mg/kg, sc; type: organism-based; parameters: dose 50 mg/kg, route subcutaneous; details: in vivo; procedure, shortened: as §2
[16] = test system: Mus musculus; experiment: Analgesic activity in mouse at 20 mg/kg, sc by hot-plate assay; type: functional, organism-based; parameters: dose 20 mg/kg
Procedure, shortened: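 Mouse hot-plate analgesia test. Compounds were given subcutaneously as water-soluble salts. ED50 values carry 95% confidence limits from probit analysis.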

[17] = test system: Mus musculus; experiment: Analgesic activity in sc dosed mouse by tail-flick assay; type: functional
[18] = test system: Mus musculus; experiment: Analgesic activity in sc dosed mouse assessed as inhibition of p-phenylquinone-induced abdominal-stretching; type: functional
[19] = test system: Mus musculus; experiment: Analgesic activity in mouse at 10 mg/kg, sc by tail-flick assay; type: functional, organism-based; parameters: dose 10 mg/kg
[20] = test system: Mus musculus; experiment: Analgesic activity in mouse assessed as inhibition of p-phenylquinone-induced abdominal-stretching at 10 mg/kg, sc; type: functional, organism-based; parameters: dose 10 mg/kg
Procedure, shortened: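 Mice were dosed subcutaneously with test compounds as water-soluble salts and then run in the tail-flick assay and in the p-phenylquinone-induced abdominal-stretching (PPQ) assay.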

[21] = test system: Mus musculus; experiment: Toxicity in mouse at 20 mg/kg, sc; type: organism-based; parameters: dose 20 mg/kg, route subcutaneous; details: in vivo; procedure, shortened: as §2

`Cc1ccc(C(=O)OC2CCN(C)CC2)s1` was tested, and the ED50 [1] was “inactive”.
With `CN1CCC(OC(=O)c2ccc3c(c2)OCO3)CC1.Cl` the Activity [2] was “Toxic”, the Activity [3] was “Toxic” and the Activity [4] was “Toxic”. For the same compound, the Activity [5] was “Toxic”, the Activity [6] was “Toxic” and the Activity [7] was “Toxic”. The Activity [8] was “Non-toxic”, the Activity [9] was “Non-toxic” and the Activity [10] was “Toxic”. It also gave an ED50 [11] of 30 µM.
In the case of `CCOC(=O)C1(c2ccccc2)CCN(C)CC1`, the ED50 [11] is reported as 0.7 µM.
With `CN1CCC(OC(=O)c2cnc3ccccc3c2)CC1.Cl` the ED50 [1] was 11.2 mg/kg and the Activity [12] was “Non-toxic”.
In the case of `CN1CCC(OC(=O)c2ccc(Br)o2)CC1.Cl`, the ED50 [1] is reported as 17.7 mg/kg.
For `CN1CCC(OC(=O)c2ccc3ncccc3c2)CC1.Cl`, the ED50 [1] was 9.3 mg/kg, the ED50 [13] was 29.7 mg/kg and the Activity [14] was “Non-toxic”. The Activity [15] was “Toxic” and the ED50 [11] was greater than 100 µM.
`CN1CCC(OC(=O)c2ccncc2)CC1.O=C(O)/C=C\C(=O)O` was tested, and the ED50 [1] was 44.2 mg/kg.
In the case of `Cc1c(C(=O)OC2CCN(C)CC2)c(C)n(C)c1C`, the Activity [16] is reported as “Active”.
For `CN1CCC(OC(=O)c2ccco2)CC1.O=C(O)/C=C\C(=O)O`, the ED50 [1] was 12.5 mg/kg and the Activity [15] was “Non-toxic”.
For `CN1CCC(OC(=O)c2cnc3ccccc3n2)CC1`, the ED50 [1] was “inactive”.
In the case of `Cc1ccc(C(=O)OC2CCN(C)CC2)cc1C`, the Activity [16] is reported as “Active”.
`CN1CCCC(COC(=O)c2ccc3c(c2)OCO3)C1.Cl` (stereo not given) was tested, and the ED50 [1] was 22.7 mg/kg.
With `CN1CCC(OC(=O)C2c3ccccc3Oc3ccccc32)CC1.Cl` the ED50 [1] was 35 mg/kg.
For `Cc1[nH]c(C)c(C(=O)OC2CCN(C)CC2)c1C`, the ED50 [17] was 15.1 mg/kg, the ED50 [18] was 15.1 mg/kg and the Activity [19] was “Active”. The Activity [20] was “Active”, the Activity [21] was “Non-toxic” and the ED50 [11] was 1 µM.
In the case of `CN1CCC(OC(=O)c2cccs2)CC1.Cl`, the ED50 [1] is reported as 13.3 mg/kg, the ED50 [13] is reported as “inactive” and the Activity [14] is reported as “Non-toxic”. It also gave an ED50 [11] greater than 100 µM.
With `CN1CCC(OC(=O)c2ccoc2)CC1.O=C(O)/C=C\C(=O)O` the ED50 [1] was 27.9 mg/kg.
`Cc1[nH]c(C)c(C(=O)OC2CCCN(C)C2)c1C` (stereo not given) was tested, and the ED50 [1] was “inactive”.
